Results reported in ChEMBL document CHEMBL1132358, “Virtual combinatorial syntheses and computational screening of new potential anti-herpes compounds” (J Med Chem, 1999).

Test system: Vero
Assay: Anti-Herpes simplex virus type-1 activity in vero cells using plaque inhibition assay
Format: functional, cell-based, Chlorocebus sabaeus
Procedure, shortened: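 Plaque-reduction assay with HSV-1 McIntyre strain (titrated suspension) on confluent Vero monolayers. Cells infected with 100 PFU in MEM and adsorbed 2 h at 37 °C. Inoculum then replaced with MEM containing 0.2% γ-globulin plus serial concentrations of compound. Untreated infected wells served as CPE controls; CPE completed 1–2 days post-infection. Result given as IC50.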

Compound	IC50 (Chlorocebus sabaeus, Vero) [nM]	IC50 (vero) [nM]
O=C(O)C1=C(C(=O)Oc2ccc(F)c(F)c2F)CCC1	1800	–
Cc1noc(C)c1[N+](=O)[O-]	900	–
O=C(O)C1=C(C(=O)Nc2ccc(F)c(F)c2F)CCC1	900	–
O=C(O)C1=C(C(=O)Nc2c(F)cccc2F)CCC1	900	–
O=C1NC(=O)C([N+](=O)[O-])C(=O)N1	1700	–
O=C(O)C1=C(C(=O)Oc2ccc(F)cc2F)CCC1	1400	–
O=C(O)C1=C(C(=O)Nc2cccc(F)c2F)CCC1	900	–
Cc1cc(=O)oc2cc(OCC(=O)O)ccc12	70	–
O=C(O)c1n[nH]nc1C(=O)O	5000	–
O=C(CN1CCNCC1)N1CCCC1	600	–
Cc1cn([C@@H]2O[C@H](CO)[C@@H](O)[C@H]2O)c(=O)nc1N	60	–
Nc1nc(N)c2nc(CO)cnc2n1	160	–
O=C(O)CCCCC(=O)O [ADIPIC ACID]	400	–
Nc1ncnc2c1ncn2[C@@H]1O[C@H](CO)C[C@H]1O [CORDYCEPIN]	500	–
O=c1ccn([C@H]2C[C@H](O)[C@@H](CO)O2)c(=O)[nH]1 [DEOXYURIDINE]	2200	–
Cc1cn([C@H]2C[C@H](O)[C@@H](CO)O2)c(=O)[nH]c1=O [DOXRIBTIMINE]	400	300
O=c1[nH]cnc2c1ncn2[C@@H]1O[C@H](CO)[C@@H](O)[C@H]1O [INOSINE]	230	–
OC[C@H]1O[C@@H](n2cnc3cncnc32)[C@H](O)[C@@H]1O [NEBULARINE]	600	–
O=C1CN(/N=C/c2ccc([N+](=O)[O-])o2)C(=O)N1 [NITROFURANTOIN]	900	–
O=C(O)CCC(=O)O [SUCCINIC ACID]	1300	–
